# Screening results as filed in PubChem BioAssay.
# IDE cell activ = human IDE activators in live cells, primary screen, fluorescence polarization, HEK cells, FAbeta-B substrate | Insulin-degrading enzyme (Homo sapiens), P14735 | FAbeta-B cleavage; 0% vehicle, 100% cell-free pure enzyme wells | activation, % at 5.96 µM | 0.073% of 340,000 active;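 active = activation above the mean of all tested compounds plus 3 SD, set per screening campaign, cut at about 17% in these data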
# CSN deneddyl inh = inhibitors of CSN-mediated cullin deneddylation, primary screen, biochemical, fluorescence polarization, uHTS. Purified CSN, SCF-Nedd8-OG deneddylation. inhibition, % at 12.5 µM. 0.38% of 360,000 active;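 active = pattern-corrected inhibition above about 35%, with an unprinted fluorescence ratio check between 0.5 and 1.5, limit read from the data, passing the limit was not always enough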;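 also: 0% = enzyme with substrate and 100% = substrate without enzyme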
# Target sequence (Q92905 whole entry, looked up, one chain of several): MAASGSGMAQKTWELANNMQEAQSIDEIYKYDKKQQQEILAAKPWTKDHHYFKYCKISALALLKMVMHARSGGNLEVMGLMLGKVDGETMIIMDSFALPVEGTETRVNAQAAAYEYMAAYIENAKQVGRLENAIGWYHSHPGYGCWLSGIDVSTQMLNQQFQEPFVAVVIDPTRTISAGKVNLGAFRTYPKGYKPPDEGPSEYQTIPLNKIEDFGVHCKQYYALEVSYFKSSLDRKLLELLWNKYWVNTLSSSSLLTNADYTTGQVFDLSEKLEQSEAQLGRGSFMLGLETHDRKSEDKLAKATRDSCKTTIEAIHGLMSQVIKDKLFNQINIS
#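 Assay system: Purified human Csn5 enzyme expressed in HEK293T cells | Amount: Enzyme 0.24 nM | Measured by: Fluorescence polarization readout | Medium: Tris/NaCl/DTT buffer, pH 7.5 | Compound dosing: One concentration, 12.5 µM, 0.25% DMSO | Times: 90 min incubation of compound, enzyme and substrate at room temperature | Control set: no-enzyme wells high, enzyme-with-substrate wells low | Read-out: % inhibition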
# TPT1 inhibitor = Candida albicans TPT1 enzyme inhibitors, primary screen, biochemical, fluorescence polarization; tRNA 2'-phosphotransferase TPT1 (Candida albicans SC5314); recombinant caTPT1, FP RNA substrate dephosphorylation; inhibition, % at 5 µM; 0.81% of 300,000 active; AID 1962, 2009;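 active = inhibition above the mean of all tested compounds plus 3 SD, set per screening campaign, cut at about 24% in these data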;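 also: plate controls were DMSO alone for no effect and ferristatin control at 100 nM for full effect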
# IDE inh = human IDE inhibitors in live cells, primary screen, fluorescence polarization, HEK cells, FAbetaB substrate; AID 434962, 2010; FAbetaB cleavage; Insulin-degrading enzyme (Homo sapiens), P14735; inhibition, % at 5.59 µM; 0.41% of 320,000 active;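 active = percent inhibition above the average of all tested compounds plus 3 SD, set per screening campaign, cut at about 16% in these data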;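 also: IDE supplied by intact live HEK cells; FP after avidin binding of uncleaved biotin substrate so inhibition keeps polarization high; 0% = DMSO wells and 100% = 60 µM reference IDE inhibitor Ii1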
# TbMetRS inhib = T. brucei MetRS inhibitors, primary screen, biochemical, luminescence; methionyl-tRNA synthetase (Trypanosoma brucei brucei); purified T. brucei MetRS, ATP depletion, Kinase-Glo luminescence; inhibition, % at 11.9 µM; 0.4% of 360,000 active;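 active = inhibition above a per-plate cutoff of the control wells' mean inhibition plus 3 SD, cut at about 5.5% in these data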;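 also: 0% = DMSO wells median and 100% = median of wells with control inhibitor compound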
#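 technique = Kinase-Glo luminescence, ATP depletion format | system = purified MetRS (methionyl-tRNA synthetase) enzyme from Trypanosoma brucei | timing = 15 min preincubation, 2 h reaction, all 25 °C | evaluation = percent inhibition versus plate control medians | dosing = single dose, 11.9 µM final nominal, 0.9% final DMSO | also added = substrates ATP, L-methionine and bulk Escherichia coli tRNA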
# HNF4A DNA FP = change in binding of human HNF4A to DNA, primary screen, biochemical, fluorescence polarization, FITC-DNA; 0.3% of 360,000 active; activity change, % at 10 µM; Hepatocyte nuclear factor 4-alpha (Homo sapiens), P41235; 1 h; AID 1224865, 2016; in the data active = activity change above about 30%, passing the limit was not always enough
# TPT1 inh confirm = Candida albicans TPT1 inhibitors, confirmation, biochemical, fluorescence polarization, triplicate | shares compounds with TPT1 inhibitor | recombinant caTPT1, RNase T1 coupled | inhibition, % at 5 µM | 74% of 2,400 active;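 active = inhibition above the primary screen limit, the mean inhibition of all tested compounds plus 3 SD, cut at about 25% in these data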
# RNase T1 inh = RNase T1 inhibitors, counter-screen for TPT1 inhibitor project, biochemical, fluorescence polarization. inhibition, % at 5 µM. RNase T1 cleavage, 1536-well. shares compounds with TPT1 inhibitor. 83% of 2,400 active;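 active = inhibition above the solvent-only control well mean plus 3 SD, limit set per screening run, cut at about 23% in these data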;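 also: plate controls were DMSO wells with enzyme for no effect and wells without RNase T1 for full effect; inhibitors block cleavage so intact labeled substrate keeps polarization high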
# Target sequence (P00651 whole entry, looked up): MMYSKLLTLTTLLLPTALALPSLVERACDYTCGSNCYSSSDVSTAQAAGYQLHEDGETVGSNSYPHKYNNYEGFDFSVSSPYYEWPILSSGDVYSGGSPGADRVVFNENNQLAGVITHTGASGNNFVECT
# Active calls of the source: *; / = not tested or not shown. Rows were chosen to be rich in hits. Some 1.7% of all compounds tested hit in one or more screens of this group.
SMILES,IDE cell activ,CSN deneddyl inh,TPT1 inhibitor,IDE inh,TbMetRS inhib,HNF4A DNA FP,TPT1 inh confirm,RNase T1 inh
Cn1c(-c2c(N)n(CCc3ccccc3)c3nc4ccccc4nc23)nc2ccccc21,-0.9,3.6,37.8*,1.8,-0.2,22.3,48.5*,60.0*
Cc1nn(-c2ccccc2)c(N2CCCC2)c1/C=C1\N=C(c2ccc(OC(C)C)cc2)OC1=O,4.6,0.4,43.3*,-0.9,0.5,1.1,72.6*,81.4*
CCOC(=O)N1CCN(S(=O)(=O)c2ccc(C(=O)Nc3sc4c(c3C(N)=O)CCN(CC)C4)cc2)CC1,5.1,1.9,15.2,8.7,-0.7,-0.2,/,/
O=C(O)CC/C(=N\Nc1ccc([N+](=O)[O-])cc1S(=O)(=O)N1CCOCC1)c1cccs1,-0.5,9.7,29.0*,1.4,0.1,-1.3,40.9*,52.1*
CC(=O)c1cccc(NC(=O)CNC(=O)c2sc3ccccc3c2Cl)c1,6.8,5.3,29.0*,4.0,-0.4,14.8,44.6*,57.3*
COc1cc(/C=C2\CC/C(=C\c3ccc(OCCO)c(OC)c3)C2=O)ccc1OCCO,-6.6,33.5,107.0*,10.1,-1.2,12.1,114.1*,113.5*
O=C(O)c1ccccc1SCC(=O)N1CCc2ccccc21,3.2,-1.0,139.2*,4.3,-1.2,-2.2,0.6,3.5
O=C(O)C1Nc2c(O)cc(Cl)c([N+](=O)[O-])c2C2C=CCC12 (stereo not given),9.2,83.5,84.5*,-2.9,0.3,-76.7,15.0,9.9
COc1ccc2[nH]cc(CCNS(=O)(=O)c3ccc(F)cc3)c2c1,0.0,1.0,2.4,-8.1,-1.2,1.3,/,/
CCc1ccc(/C=C/c2c[nH]c3ccccc23)[n+](CC)c1,-6.8,0.5,31.2*,8.0,0.3,17.3,29.3*,38.2*
C=CCN(C(=O)CCC(=O)Nc1cc(C)on1)C(C(=O)NC(C)(C)C)c1ccc(OC)cc1 (stereo not given),2.1,4.0,-1.1,9.1,0.1,1.3,/,/
C=CCSc1nc2c(c(=O)[nH]c(=O)n2C)n1C(C)C,3.9,-1.4,-1.5,-2.1,-1.4,0.6,/,/
COc1ccc(N/C(C)=C/C(=S)Nc2ccccc2)cc1,4.0,15.9,124.7*,0.9,-0.4,-2.9,10.0,13.2
O=c1cc(O)c2sc3nc(-c4cccnc4)cc(C(F)(F)F)c3c2[nH]1,1.4,11.5,31.7*,6.5,-0.7,11.7,27.6*,39.5*
CCOC(=O)c1cc(C#N)c(SCC(=O)O)[nH]c1=O,1.7,-3.8,0.4,0.5,-0.9,-2.7,/,/
CCNC(=O)N(C)C[C@H]1N[C@@](CC)(C(=O)OC)[C@H]2C(=O)N(C)C(=O)[C@@H]12,3.5,6.8,/,6.5,-1.3,1.0,/,/
O=C(NCCc1ccccc1)c1cnc2sccn2c1=O,-12.4,1.4,32.6*,3.8,-0.1,1.7,8.9,9.6
COc1ccc(CC(=O)Nc2ccc(S(=O)(=O)N3CCN(C)CC3)cc2)cc1,3.5,-7.2,/,-3.3,-0.1,-0.1,/,/
CCN(CC)c1ccc2cc(S(=O)(=O)c3ccc(Cl)cc3)c(=O)oc2c1,-17.9,-60.2,85.6*,6.0,-0.7,-85.4,98.3*,104.3*
CC1(C)Cc2cccc(OCC(=O)NCc3cccs3)c2O1,3.1,-4.1,-0.5,-3.5,-0.3,0.3,/,/
Cc1cccc(Nc2nn3c(=O)c4ccccc4nc3s2)c1,-0.3,31.2,0.8,7.9,0.1,75.0*,/,/
